In brackets after ≈: the same amount, converted by molar mass. Activity calls are given as the source filed them. No cut-off for these calls is given here.
Experiments:
[1] = tested on: Staphylococcus aureus; test: Antibacterial activity against benzylpenicillin-resistant Staphylococcus aureus after 17 hrs by serial two fold dilution method; assay type: functional
How it was run: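 Agar dilution MIC. Compound was serially diluted twofold in Mueller-Hinton agar. The surface was inoculated with a diluted 18-24-h broth culture […]. Plates were incubated 17 h at 37 °C. MIC was taken as the lowest concentration giving complete or virtually complete inhibition of visible growth.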

[2] = tested on: Staphylococcus aureus; test: Antibacterial activity against Staphylococcus aureus after 17 hrs by serial two fold dilution method; assay type: functional
How it was run: (§1)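 Agar dilution MIC: compound serially diluted twofold in Mueller-Hinton agar. Plate surfaces were inoculated with a suitably diluted 18-24-h broth culture and incubated 17 h at 37 °C. MIC was read as the lowest concentration giving complete or virtually complete inhibition of visible growth.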

[3] = tested on: Staphylococcus epidermidis; test: Antibacterial activity against Staphylococcus epidermidis after 17 hrs by serial two fold dilution method; assay type: functional; how it was run: as §1
[4] = tested on: Enterococcus faecalis; test: Antibacterial activity against Staphylococcus faecalis after 17 hrs by serial two fold dilution method; assay type: functional; how it was run: as §1
[5] = tested on: Streptococcus pneumoniae; test: Antibacterial activity against Streptococcus pneumoniae after 17 hrs by serial two fold dilution method; assay type: functional; how it was run: as §1
[6] = tested on: Streptococcus pyogenes; test: Antibacterial activity against Streptococcus pyogenes after 17 hrs by serial two fold dilution method; assay type: functional; how it was run: as §1
[7] = tested on: Klebsiella aerogenes; test: Antibacterial activity against Enterobacter aerogenes after 17 hrs by serial two fold dilution method; assay type: functional
[8] = tested on: Enterobacter cloacae; test: Antibacterial activity against Enterobacter cloacae after 17 hrs by serial two fold dilution method; assay type: functional
[9] = tested on: Escherichia coli; test: Antibacterial activity against Escherichia coli after 17 hrs by serial two fold dilution method; assay type: functional; how it was run: as §1
[10] = tested on: Klebsiella pneumoniae; test: Antibacterial activity against Klebsiella pneumoniae after 17 hrs by serial two fold dilution method; assay type: functional; how it was run: as §1
[11] = tested on: Proteus mirabilis; test: Antibacterial activity against Proteus mirabilis after 17 hrs by serial two fold dilution method; assay type: functional; how it was run: as §1
[12] = tested on: Proteus vulgaris; test: Antibacterial activity against Proteus vulgaris after 17 hrs by serial two fold dilution method; assay type: functional; how it was run: as §1
[13] = tested on: Providencia stuartii; test: Antibacterial activity against Providencia stuartii after 17 hrs by serial two fold dilution method; assay type: functional; how it was run: as §1
[14] = tested on: Pseudomonas aeruginosa; test: Antibacterial activity against Pseudomonas aeruginosa after 17 hrs by serial two fold dilution method; assay type: functional; how it was run: as §1
[15] = tested on: Salmonella; test: Antibacterial activity against Salmonella schottmuelleri after 17 hrs by serial two fold dilution method; assay type: functional; how it was run: as §1
[16] = tested on: Staphylococcus aureus; test: Antibacterial activity against benzylpenicillin-resistant Staphylococcus aureus infected in sc dosed CD1 mouse assessed as host survival administered 1 and 4 hrs after infection measured on day 4; assay type: functional
How it was run: (§2)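 Male albino CD-1 mice, 20 (± 1) g, infected intraperitoneally with a bacterial suspension giving uniformly lethal infection. Groups of ten mice were treated subcutaneously with antibiotic at 1 and 4 h post-infection. Survival over 4 days was recorded.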

[17] = tested on: Streptococcus pyogenes; test: Antibacterial activity against Streptococcus pyogenes infected in sc dosed CD1 mouse assessed as host survival administered 1 and 4 hrs after infection measured on day 4; assay type: functional; how it was run: as §2
[18] = tested on: Escherichia coli; test: Antibacterial activity against Escherichia coli infected in sc dosed CD1 mouse assessed as host survival administered 1 and 4 hrs after infection measured on day 4; assay type: functional; how it was run: as §2
[19] = tested on: Klebsiella pneumoniae; test: Antibacterial activity against Klebsiella pneumoniae infected in sc dosed CD1 mouse assessed as host survival administered 1 and 4 hrs after infection measured on day 4; assay type: functional; how it was run: as §2
[20] = tested on: Proteus mirabilis; test: Antibacterial activity against Proteus mirabilis infected in sc dosed CD1 mouse assessed as host survival administered 1 and 4 hrs after infection measured on day 4; assay type: functional; how it was run: as §2
[21] = tested on: Salmonella; test: Antibacterial activity against Salmonella schottmuelleri infected in sc dosed CD1 mouse assessed as host survival administered 1 and 4 hrs after infection measured on day 4; assay type: functional; how it was run: as §2
[22] = tested on: Neisseria gonorrhoeae; test: Antibacterial activity against Neisseria gonorrhoeae after 17 hrs by serial two fold dilution method; assay type: functional, organism-based
[23] = tested on: Haemophilus influenzae; test: Antibacterial activity against Haemophilus influenzae after 17 hrs by serial two fold dilution method; assay type: functional, organism-based
[24] = tested on: Bacteroides fragilis; test: Antibacterial activity against Bacteroides fragilis after 17 hrs by serial two fold dilution method; assay type: functional, organism-based
[25] = tested on: Fusobacterium varium; test: Antibacterial activity against Fusobacterium varium after 17 hrs by serial two fold dilution method; assay type: functional, organism-based
[26] = tested on: Streptococcus pyogenes; test: Antibacterial activity against Streptococcus pyogenes infected in po dosed CD1 mouse assessed as host survival administered 1 and 4 hrs after infection measured on day 4; assay type: functional

Row | SMILES | MIC [1] [µg/mL] | MIC [2] [µg/mL] | MIC [3] [µg/mL] | MIC [4] [µg/mL] | MIC [5] [µg/mL] | MIC [6] [µg/mL] | MIC [7] [µg/mL] | MIC [9] [µg/mL] | MIC [10] [µg/mL] | MIC [11] [µg/mL] | MIC [12] [µg/mL] | MIC [13] [µg/mL] | MIC [14] [µg/mL] | MIC [15] [µg/mL] | ED50 [16] [mg/kg] | ED50 [18] [mg/kg] | ED50 [19] [mg/kg] | ED50 [20] [mg/kg] | ED50 [21] [mg/kg] | Activity [22] | other results
1 | Cn1nnnc1SCC1=C(C(=O)O)N2C(=O)[C@@H](NC(=O)Cn3cccc3)[C@H]2SC1 | 0.8 (≈ 1.84 µM) | 0.4 (≈ 0.919 µM) | 1.6 (≈ 3.67 µM) | > 100 | 0.1 (≈ 0.23 µM) | 0.1 (≈ 0.23 µM) | 25 (≈ 57.4 µM) | 0.8 (≈ 1.84 µM) | 1.6 (≈ 3.67 µM) | 6.2 (≈ 14.2 µM) | > 100 | 6.2 (≈ 14.2 µM) | > 100 | 0.4 (≈ 0.919 µM) | 72 | 2.5 | 67 | 100 | 2.5 | inactive | MIC [8]: 6.2 µg/mL (≈ 14.2 µM); ED50 [17]: 2.3 mg/kg; Activity [23]: inactive; Activity [24]: inactive; Activity [25]: inactive
2 | Cc1nnc(SCC2=C(C(=O)O)N3C(=O)[C@@H](NC(=O)Cn4cnnn4)[C@H]3SC2)s1 [CEFAZOLIN] | 0.4 (≈ 0.88 µM) | 0.2 (≈ 0.44 µM) | 0.8 (≈ 1.76 µM) | > 100 | 0.1 (≈ 0.22 µM) | 0.1 (≈ 0.22 µM) | > 50 | 0.8 (≈ 1.76 µM) | 1.6 (≈ 3.52 µM) | 6.2 (≈ 13.6 µM) | > 100 | > 50 | > 100 | 1.6 (≈ 3.52 µM) | 22 | 0.6 | 42 | 79 | 2.2 | inactive | Activity [23]: inactive; Activity [24]: inactive; Activity [25]: inactive; ED50 [26]: 1.8 mg/kg

Source: ChEMBL document CHEMBL3244034, “Semisynthetic cephalosporins. Synthesis and structure-activity relationships of 7-(1-pyrryl)- and 7-(1-indolyl)acetamidocephalosporin derivatives” (1978)
